What all share (set-up): scale not given: the % may be the effect or the level left
The nature of assay [1]: Antioxidant activity assessed as reduction in lipid peroxidation in microsomes at 200 ug/mL measured as malondialdehyde formation by spectrophotometry relative to control. The following applies: Microsome.
The subject of assay [2] is Rattus norvegicus. Put plainly: Antidyslipidemic activity against triton-induced hyperlipidemia in Charles Foster rat assessed as reduction in total cholesterol level at 100 mg/kg, po after 18 hrs relative to control. Format: functional. In a few lines: (§1)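 Adult male Charles Foster rats (200 […] 225 g), six per group. Triton WR-1339 at 400 mg/Kg ip induced hyperlipidemia. Test compound was given at 100 mg/Kg po, suspended in 0.2% w/v gum acacia in water, at the same time as triton; vehicle controls were included. After 18 h, retro-orbital blood was taken into EDTA and plasma obtained (2500 g, 4 °C, 10 min). Plasma was diluted 1:3 in saline and TC, PL and Tg measured by standard methods. Reported as mean […] SD; Student's t-test.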

The test system of assay [3] is Rattus norvegicus. Put plainly: Antidyslipidemic activity against triton-induced hyperlipidemia in Charles Foster rat assessed as reduction in phospholipid level at 100 mg/kg, po after 18 hrs relative to control. Format: functional. In a few lines: as §1
For assay [4], the system named is Rattus norvegicus. Put plainly: Antidyslipidemic activity against triton-induced hyperlipidemia in Charles Foster rat assessed as reduction in triglyceride level at 100 mg/kg, po after 18 hrs relative to control. Format: functional. Put shortly: as §1
Assay [5] deals with Rattus norvegicus. Put plainly: Decrease in triton-induced increase in protein level in Charles Foster rat hyperlipidemia model at 100 mg/kg, po after 18 hrs relative to control. Format: functional.
Assay [6] relates to Rattus norvegicus. Put plainly: Antidyslipidemic activity against triton-induced inhibition of post heparin lipolytic activity in Charles Foster rat hyperlipidemia model assessed as formation of free fatty acid per mL of plasma at 100 mg/kg, po after 18 hrs relative to control. Format: functional. Put shortly: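 Triton WR-1339 rat model (400 mg/Kg ip; compound 100 mg/Kg po in gum acacia, given with triton; six rats per group). Post-heparin lipolytic activity was measured in plasma collected at 18 h. Expressed as nmol free fatty acid formed/h/mL plasma; mean ± SD.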

Assay [7] in a line: Antioxidant activity assessed as reduction in generation of superoxide radicals at 100 ug/mL measured as formazone formation by spectrophotometry relative to control. The assay is classed as functional. In a few lines: (§2)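 Superoxide was generated enzymatically with xanthine ([…]), xanthine oxidase (0.04 U) and nitroblue tetrazolium (320 μM) in 100 mM phosphate buffer, pH 8.2, with or without compound. Incubated 30 min at 37 °C, then stopped with glacial acetic acid. Formazone was quantified spectrophotometrically (nmol/min). Mean ± SD of six; Student's t-test.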

Assay [8] is described as follows: Antioxidant activity assessed as reduction in generation of superoxide radicals at 200 ug/mL measured as formazone formation by spectrophotometry relative to control. Format: functional. In a few lines: as §2
Assay [9] can be described thus: Antioxidant activity assessed as reduction in generation of hydroxyl radicals at 100 ug/mL measured as malondialdehyde formation by spectrophotometry relative to control. The assay is classed as functional.
The nature of assay [10]: Antioxidant activity assessed as reduction in generation of hydroxyl radicals at 200 ug/mL measured as malondialdehyde formation by spectrophotometry relative to control. The assay is classed as functional.
A short description of assay [11]: Antioxidant activity assessed as reduction in lipid peroxidation in microsomes at 100 ug/mL measured as malondialdehyde formation by spectrophotometry relative to control. The assay is classed as functional. The following applies: Microsome.
Assay [12] can be described thus: Antioxidant activity assessed as reduction in lipid peroxidation in microsomes at 200 ug/mL measured as malondialdehyde formation by spectrophotometry relative to control. The assay is classed as functional. The following applies: Microsome.

The source of these data is ChEMBL document CHEMBL1154533, “Syntheses and evaluation of glucosyl aryl thiosemicarbazide and glucosyl thiosemicarbazone derivatives as antioxidant and anti-dyslipidemic agents” (2009).

The structures appear in SMILES notation.

As to `Cc1c(C)c2c(c(C)c1O)CC[C@@](C)(CCC[C@H](C)CCC[C@H](C)CCCC(C)C)O2`, the Activity in [1] is 53%.
As for `CC(=O)OC[C@H]1O[C@@H](NC(=S)N/N=C(\C)c2ccc(Br)cc2)[C@H](OC(C)=O)[C@@H](OC(C)=O)[C@@H]1OC(C)=O`, the Activity in assay [2] was determined as 22%; in assay [3] it was 26%; in assay [4], 25%; in [5] it was 26%; in assay [6] it was 16%; in assay [7] it was 21%. In addition, the Activity in assay [8] stood at 33%; in assay [9], 14%; in assay [10], 24%; in assay [11], 16%; in assay [12], 29%.
For the molecule `CC(=O)OC[C@H]1O[C@@H](NC(=S)NNc2ccccc2)[C@H](OC(C)=O)[C@@H](OC(C)=O)[C@@H]1OC(C)=O`, the Activity amounted to 11% in assay [2]; 10% in [3]; 9% in assay [4]; 16% in assay [5]; 8% in assay [6]; 19% in [7]. Further, the Activity in assay [8] worked out at 32%; in assay [9], 25%; in assay [10] it was 42%; in assay [11], 23%; in [12] it was 39%.
As for `CC(=O)OC[C@H]1O[C@@H](NC(=S)N/N=C(\C)c2cccc([N+](=O)[O-])c2)[C@H](OC(C)=O)[C@@H](OC(C)=O)[C@@H]1OC(C)=O`, the Activity was 23% in assay [2]; 19% in assay [3]; 18% in assay [4]; 19% in assay [5]; 10% in assay [6]; 17% in assay [7]. In addition, the Activity in [8] was found to be 33%; in [9], 24%; in assay [10], 35%; in assay [11] it was 20%; in assay [12], 30%.
Consider `CC(=O)OC[C@H]1O[C@@H](NC(=S)N/N=C(\C)c2cccc(N)c2)[C@H](OC(C)=O)[C@@H](OC(C)=O)[C@@H]1OC(C)=O`, for which the Activity in assay [2] came to 16%; in [3] it was 15%; in [4], 13%; in assay [5], 20%; in assay [6], 9%; in assay [7] it was 23%. The Activity in assay [8] is 38%; in assay [9], 20%; in assay [10] it was 38%; in assay [11], 19%; in assay [12], 35%.
As for `CC(=O)OC[C@H]1O[C@@H](NC(=S)NNc2ccc([N+](=O)[O-])cc2[N+](=O)[O-])[C@H](OC(C)=O)[C@@H](OC(C)=O)[C@@H]1OC(C)=O`, the Activity amounted to 13% in assay [2]; 10% in [3]; 8% in assay [4]; 13% in assay [5]; 17% in assay [6]; 22% in assay [7]. Besides, the Activity in [8] worked out at 28%; in assay [9] it was 18%; in assay [10], 26%; in assay [11] it was 23%; in assay [12], 36%.
